From ChEMBL document CHEMBL4014350, “Alkoxyurea-Based Histone Deacetylase Inhibitors Increase Cisplatin Potency in Chemoresistant Cancer Cell Lines” (J Med Chem, 2017)

Key:
[1] = target: T1, Histone deacetylase 1/6 (Homo sapiens) (UniProt Q13547+Q9UBN7); assay: Inhibition of HDAC1/HDAC6 in human Cal27CisR cells assessed as potentiation of 1 uM cisplatin-induced cytotoxicity by measuring combination index at 500 nM preincubated for 48 hrs followed by cisplatin treatment measured after 72 hrs by MTT assay
[2] = target: T1, Histone deacetylase 1/6 (Homo sapiens); assay: Inhibition of HDAC1/HDAC6 in human Cal27CisR cells assessed as potentiation of 10 uM cisplatin-induced cytotoxicity by measuring combination index at 500 nM preincubated for 48 hrs followed by cisplatin treatment measured after 72 hrs by MTT assay
[3] = target: T1, Histone deacetylase 1/6 (Homo sapiens); assay: Inhibition of HDAC1/HDAC6 in human Cal27CisR cells assessed as potentiation of 1 uM cisplatin-induced cytotoxicity by measuring combination index at 700 uM preincubated for 48 hrs followed by cisplatin treatment measured after 72 hrs by MTT assay; assay type: cell-based
How it was run: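 Cal27CisR cells preincubated 48 h with the HDAC inhibitor, then exposed to cisplatin for 72 h. Viability read by MTT. Combination index calculated by the Chou–Talalay method: CI > 1 antagonism, CI = 1 additive, CI < 0.9 synergism. Points with fraction affected below 0.20 are flagged. Values are the mean of three experiments.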

[4] = target: T1, Histone deacetylase 1/6 (Homo sapiens); assay: Inhibition of HDAC1/HDAC6 in human Cal27CisR cells assessed as potentiation of 3.16 uM cisplatin-induced cytotoxicity by measuring combination index at 800 nM preincubated for 48 hrs followed by cisplatin treatment measured after 72 hrs by MTT assay
CAL-27 [5] = assay: Potentiation of 2 uM cisplatin-induced cytotoxicity against human CAL27 cells assessed as decrease in cell viability by measuring combination index at 500 uM preincubated for 48 hrs followed by cisplatin treatment measured after 72 hrs by MTT assay; assay type: functional; conditions: in the assay text read “at 500 nM” for “at 500 uM”
How it was run: (§1)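 HDAC inhibitor was added 48 h before cisplatin, then cells were exposed to cisplatin for 72 h and viability was read by MTT assay. Combination index was computed by the Chou–Talalay method: CI > 1 is antagonism, CI = 1 additive, CI < 0.9 synergism. Points with fraction affected below 0.20 were flagged.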

CAL-27 [6] = assay: Potentiation of 1 uM cisplatin-induced cytotoxicity against human CAL27 cells assessed as decrease in cell viability by measuring combination index at 500 uM preincubated for 48 hrs followed by cisplatin treatment measured after 72 hrs by MTT assay; assay type: functional
How it was run: as §1

[7] = target: T1, Histone deacetylase 1/6 (Homo sapiens); assay: Inhibition of HDAC1/HDAC6 in human Cal27CisR cells assessed as potentiation of 10 uM cisplatin-induced cytotoxicity by measuring combination index at 800 nM preincubated for 48 hrs followed by cisplatin treatment measured after 72 hrs by MTT assay
[8] = target: T1, Histone deacetylase 1/6 (Homo sapiens); assay: Inhibition of HDAC1/HDAC6 in human Cal27CisR cells assessed as potentiation of 5 uM cisplatin-induced cytotoxicity by measuring combination index at 800 uM preincubated for 48 hrs followed by cisplatin treatment measured after 72 hrs by MTT assay; assay type: cell-based
How it was run: (§2)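 Cal27 and cisplatin-resistant Cal27CisR cells were preincubated with the HDAC inhibitor for 48 h, then given cisplatin in combination. Viability was read by MTT after 72 h. The combination index was computed by the Chou–Talalay method: CI > 1 is antagonism, CI = 1 is additive, and CI < 0.9 is synergism. Points with fraction affected below 0.20 were flagged.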

CAL-27 [9] = assay: Potentiation of 5 uM cisplatin-induced cytotoxicity against human CAL27 cells assessed as decrease in cell viability by measuring combination index at 800 uM preincubated for 48 hrs followed by cisplatin treatment measured after 72 hrs by MTT assay; assay type: functional; conditions: in the assay text read “at 800 nM” for “at 800 uM”
How it was run: as §1

CAL-27 [10] = assay: Potentiation of 5 uM cisplatin-induced cytotoxicity against human CAL27 cells assessed as decrease in cell viability by measuring combination index at 600 uM preincubated for 48 hrs followed by cisplatin treatment measured after 72 hrs by MTT assay; assay type: functional; conditions: in the assay text read “at 600 nM” for “at 600 uM”
How it was run: as §1

CAL-27 [11] = assay: Potentiation of 2 uM cisplatin-induced cytotoxicity against human CAL27 cells assessed as decrease in cell viability by measuring combination index at 600 uM preincubated for 48 hrs followed by cisplatin treatment measured after 72 hrs by MTT assay; assay type: functional; conditions: in the assay text read “at 600 nM” for “at 600 uM”
How it was run: as §1

[12] = target: T1, Histone deacetylase 1/6 (Homo sapiens); assay: Inhibition of HDAC1/HDAC6 in human Cal27CisR cells assessed as potentiation of 10 uM cisplatin-induced cytotoxicity by measuring combination index at 700 nM preincubated for 48 hrs followed by cisplatin treatment measured after 72 hrs by MTT assay
CAL-27 [13] = assay: Antiproliferative activity against human CAL27 cells measured after 72 hrs by MTT assay; assay type: functional, cell-based; conditions: CAL-27, 72 h
[14] = target: T1, Histone deacetylase 1/6 (Homo sapiens); assay: Inhibition of HDAC1/HDAC6 in human Cal27CisR cells assessed as potentiation of 20 uM cisplatin-induced cytotoxicity by measuring combination index at 700 nM preincubated for 48 hrs followed by cisplatin treatment measured after 72 hrs by MTT assay
[15] = Antiproliferative activity against human Med8A cells after 72 hrs by Celltiter-Glo assay; assay type: functional, cell-based
[16] = target: T1, Histone deacetylase 1/6 (Homo sapiens); assay: Inhibition of HDAC1/HDAC6 in human Cal27CisR cells assessed as potentiation of 20 uM cisplatin-induced cytotoxicity by measuring combination index at 500 nM preincubated for 48 hrs followed by cisplatin treatment measured after 72 hrs by MTT assay
[17] = Antiproliferative activity against human Cal27CisR cells measured after 72 hrs by MTT assay; assay type: functional, cell-based
[18] = target: T1, Histone deacetylase 1/6 (Homo sapiens); assay: Inhibition of HDAC1/HDAC6 in human Cal27CisR cells assessed as potentiation of 5 uM cisplatin-induced cytotoxicity by measuring combination index at 500 uM preincubated for 48 hrs followed by cisplatin treatment measured after 72 hrs by MTT assay; assay type: cell-based
How it was run: as §2

A2780 = assay: Antiproliferative activity against human A2780 cells measured after 72 hrs by MTT assay; assay type: functional, cell-based; conditions: A2780, 72 h
[19] = target: T1, Histone deacetylase 1/6 (Homo sapiens); assay: Inhibition of HDAC1/HDAC6 in human Cal27CisR cells assessed as potentiation of 20 uM cisplatin-induced cytotoxicity by measuring combination index at 600 nM preincubated for 48 hrs followed by cisplatin treatment measured after 72 hrs by MTT assay

T1 sequence (Q13547 whole entry, looked up): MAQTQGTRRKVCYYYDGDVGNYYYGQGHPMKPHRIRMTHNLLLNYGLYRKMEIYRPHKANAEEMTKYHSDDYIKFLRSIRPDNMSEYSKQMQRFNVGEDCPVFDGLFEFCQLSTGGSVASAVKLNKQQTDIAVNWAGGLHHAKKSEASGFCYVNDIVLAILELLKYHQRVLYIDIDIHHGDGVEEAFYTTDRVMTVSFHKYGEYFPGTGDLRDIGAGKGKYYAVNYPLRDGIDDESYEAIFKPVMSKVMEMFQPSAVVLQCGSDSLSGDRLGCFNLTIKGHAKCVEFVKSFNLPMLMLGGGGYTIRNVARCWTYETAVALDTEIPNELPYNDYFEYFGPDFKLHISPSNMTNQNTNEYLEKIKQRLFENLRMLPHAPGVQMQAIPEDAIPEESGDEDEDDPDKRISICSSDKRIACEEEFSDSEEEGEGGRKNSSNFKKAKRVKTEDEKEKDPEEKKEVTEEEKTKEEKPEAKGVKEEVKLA
T1 sequence (Q9UBN7 whole entry, looked up): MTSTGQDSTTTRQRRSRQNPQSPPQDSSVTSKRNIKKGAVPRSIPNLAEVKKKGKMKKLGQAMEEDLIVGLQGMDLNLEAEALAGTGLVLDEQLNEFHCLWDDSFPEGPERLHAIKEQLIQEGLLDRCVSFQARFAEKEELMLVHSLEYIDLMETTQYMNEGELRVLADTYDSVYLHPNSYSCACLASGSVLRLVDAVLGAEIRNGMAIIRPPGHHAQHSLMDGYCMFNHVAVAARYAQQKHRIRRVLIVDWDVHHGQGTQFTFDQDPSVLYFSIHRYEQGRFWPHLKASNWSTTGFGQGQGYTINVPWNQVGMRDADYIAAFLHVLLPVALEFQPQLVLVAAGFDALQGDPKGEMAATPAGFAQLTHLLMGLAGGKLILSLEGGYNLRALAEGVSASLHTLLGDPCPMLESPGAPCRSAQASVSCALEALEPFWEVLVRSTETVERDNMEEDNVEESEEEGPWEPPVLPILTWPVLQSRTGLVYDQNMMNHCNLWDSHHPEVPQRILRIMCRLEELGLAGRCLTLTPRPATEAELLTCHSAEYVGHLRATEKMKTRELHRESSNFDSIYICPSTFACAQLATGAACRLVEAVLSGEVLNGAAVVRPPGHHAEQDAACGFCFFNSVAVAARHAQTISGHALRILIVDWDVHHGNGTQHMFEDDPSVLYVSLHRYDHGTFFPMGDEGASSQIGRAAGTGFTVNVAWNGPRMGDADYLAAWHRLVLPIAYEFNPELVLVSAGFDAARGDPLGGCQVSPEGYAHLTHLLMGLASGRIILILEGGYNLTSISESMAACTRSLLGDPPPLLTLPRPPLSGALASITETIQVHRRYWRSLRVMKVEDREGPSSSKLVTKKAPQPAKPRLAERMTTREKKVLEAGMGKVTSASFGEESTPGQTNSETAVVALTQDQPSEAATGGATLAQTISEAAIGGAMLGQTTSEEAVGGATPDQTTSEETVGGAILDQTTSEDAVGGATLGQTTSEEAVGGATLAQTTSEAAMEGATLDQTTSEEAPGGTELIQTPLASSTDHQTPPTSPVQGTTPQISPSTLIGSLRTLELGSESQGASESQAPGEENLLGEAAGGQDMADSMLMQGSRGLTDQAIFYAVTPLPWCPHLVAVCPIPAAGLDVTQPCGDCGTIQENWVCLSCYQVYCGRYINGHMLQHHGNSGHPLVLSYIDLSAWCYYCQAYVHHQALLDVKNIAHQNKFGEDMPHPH

Row | Structure (SMILES) | CI [1] | CI [2] | CI [3] | CI [4] | CI (CAL-27 [5]) | CI (CAL-27 [6]) | CI [7] | CI [8] | CI (CAL-27 [9]) | CI (CAL-27 [10]) | CI (CAL-27 [11]) | CI [12] | IC50 (CAL-27 [13]) [nM] | CI [14] | IC50 [15] [nM] | CI [16] | IC50 [17] [nM] | CI [18] | IC50 (A2780) [nM] | CI [19]
1 | COc1cc(NC(=O)NOCCCCCC(=O)NO)c2ncccc2c1 | < 0.2 | 0.36 | < 0.2 | 0.51 | 0.49 | 0.67 | 0.35 | 0.37 | 0.36 | 0.34 | 0.37 | 0.33 | 900 | 0.37 | 1210 | 0.35 | 1300 | 0.96 | 1200 | 0.37
2 | COc1cc(NC(=O)NOCCCCCC(=O)NO)c2nc(OC)cc(C)c2c1 | 0.56 | 0.16 | < 0.2 | 0.29 | 0.42 | 0.5 | 0.23 | 0.26 | 0.69 | 0.49 | 0.49 | 0.2 | 1000 | 0.21 | 590 | 0.2 | 1300 | 0.19 | 800 | 0.19
3 | COc1cc(NC(=O)NOCCCCCC(=O)NO)c2nccc(C)c2c1 | < 0.2 | 0.25 | < 0.2 | 0.26 | 0.27 | 0.37 | 0.23 | 0.23 | 0.38 | 0.33 | 0.26 | 0.21 | 600 | 0.25 | 600 | 0.26 | 1300 | 0.28 | 1100 | 0.21
